Measurements pooled from the literature.
Sample: plasma

SMILES | system | setting | Cmax
CCOC(=O)[C@@]12C[C@@H]1[C@@H](n1ccc3c(NC)nc(C#Cc4ccc(Cl)s4)nc31)[C@H](O)[C@@H]2O | male Sprague-Dawley rat | oral, 3 mg/kg | 67.1 ng/mL
CCc1cc(OC)c2nccc(N3CCc4c(cc(Cn5ccnc5)cc4-c4cn(C)nc4C(F)(F)F)C3=O)c2c1 | male Sprague-Dawley rat | oral, 50 mg/kg | 2700 ng/mL
COCc1nn(Cc2ccc(Cn3ccccc3=O)cc2)cc1C(=O)NCc1nccc(OC)c1C | male Sprague-Dawley rat | oral, 10 mg/kg | 1020 ng/mL
COc1ccc2c(Cc3ccccc3F)c3n(c(=O)c2c1OC)CCc1cc2c(cc1-3)OCO2 | rat | oral, 5 mg/kg | 310 ng/mL
CCNC(=O)c1nc(-c2ccc3[nH]c(-c4nc(C)no4)cc3c2)c(C)[nH]1 | Sprague-Dawley rat | oral, 10 mg/kg, suspension | 2600 nM
CCc1cc(C(=O)NC)c2nccc(N3CCc4c(cc(Cn5ccnc5)cc4-c4cn(C)nc4C(F)(F)F)C3=O)c2c1 | male Sprague-Dawley rat | oral, 100 mg/kg, single dose | 10100 ng/mL
CNCc1cc(-c2ccccc2F)n(S(=O)(=O)c2cccnc2)c1 | Sprague-Dawley rat | oral, 10 mg/kg | 245 ng/mL
COc1cc(/C=C/C(=O)CC(=O)/C=C/c2ccc(O)c(OC)c2)ccc1O | male Sprague-Dawley rat | oral, 100 mg/kg | 5.99 ng/mL
C=CC(=O)N1CC2CC(n3nc(-c4ccc(C(=O)Nc5ccccn5)cc4)c4c(N)ncnc43)CC2C1 (stereo not shown) | male Wistar rat | oral, 100 mg/kg | 2880 ng/mL
Cc1c(-c2ccccc2)cccc1N1C(=O)c2cc(CN[C@H](C(=O)O)C(C)O)c(OCc3cccc(C#N)c3)cc2C1=O (stereo partly shown) | Sprague-Dawley rat | oral, 50 mg/kg | 26 ng/mL
Cl.Clc1ccc2c(c1)nc(N1CCNCC1)n2Cc1ccccc1 | rat | oral, 5 mg/kg | 800 nM
N#Cc1[nH]nnc1-c1cccc(OCc2cc(C(F)(F)F)ccc2C(F)(F)F)c1 | male Sprague-Dawley rat | oral, 10 mg/kg | 4820 ng/mL
COc1nc(-c2cc(C)c(N[C@@H](C)c3cc(F)cc(F)c3)nn2)ccc1-n1cnc(C)c1 | male Sprague-Dawley rat | intravenous, 1 mg/kg, single dose | 3570 ng/mL
N#Cc1[nH]nnc1-c1csc(-c2ccc(Cl)cc2)n1 | male Sprague-Dawley rat | oral, 10 mg/kg | 5230 ng/mL
COCc1nn(Cc2ccc(Cn3ccccc3=O)cc2)cc1C(=O)NCc1c(F)ccc(OC)c1F | male Sprague-Dawley rat | oral, 10 mg/kg | 2890 ng/mL
N#Cc1ccc(Nc2nc(N)cc(Oc3c(F)cc(-c4ccc(C#N)cc4)cc3F)n2)cc1 | Sprague-Dawley rat | oral, 5 mg/kg | 15.4 ng/mL
O=C1N(Cc2ccccc2Cl)c2ccccc2C12NN=C(c1ccccc1)S2 (stereo not shown) | Sprague-Dawley rat | oral, 40 mg/kg | 1190 ng/mL
O=C(Nc1cc(F)c(F)c(F)c1)c1ccc(F)c(S(=O)(=O)NCc2cccc(B(O)O)c2)c1 | male Sprague-Dawley rat | oral, 20 mg/kg | 46.3 ng/mL
COc1ccnc(CNC(=O)c2cn(Cc3ccc(Cn4ccccc4=O)cc3)nc2C(F)(F)F)c1F | male Sprague-Dawley rat | oral, 10 mg/kg | 2490 ng/mL
Cc1ccc(S(=O)(=O)n2cc3c4c2C(=O)C(NCc2ccc(Cl)cc2)=CC4=NCC3)cc1 | rat | intravenous, 5 mg/kg, single dose | 1240 ng/mL
CC(C)(C)C[C@H]1N[C@@H](C(=O)NCC[C@H](O)CO)[C@H](c2cccc(Cl)c2)[C@@]12C(=O)Nc1cc(Cl)c(F)cc12 | rat | oral, 25 mg/kg | 6400 nM
COc1cc2c3c(n(CCCN4CCOCC4)c(=O)c2cc1OC)-c1cc2c(cc1C3=O)OCO2 | female Fischer 344 rat | intravenous, 24 mg/m², single dose | 568 ng/mL
